The results in this text go back to ChEMBL document CHEMBL1151785, “Oleanolic acid and its derivatives: new inhibitor of protein tyrosine phosphatase 1B with cellular activities” (Bioorg Med Chem, 2008).

A word on the IC50: it is the midpoint of a concentration-inhibition curve.

For assay [1], the target named is T1, Tyrosine-protein phosphatase non-receptor type 1 (Homo sapiens, UniProt P18031).
T1 sequence (P18031 whole entry): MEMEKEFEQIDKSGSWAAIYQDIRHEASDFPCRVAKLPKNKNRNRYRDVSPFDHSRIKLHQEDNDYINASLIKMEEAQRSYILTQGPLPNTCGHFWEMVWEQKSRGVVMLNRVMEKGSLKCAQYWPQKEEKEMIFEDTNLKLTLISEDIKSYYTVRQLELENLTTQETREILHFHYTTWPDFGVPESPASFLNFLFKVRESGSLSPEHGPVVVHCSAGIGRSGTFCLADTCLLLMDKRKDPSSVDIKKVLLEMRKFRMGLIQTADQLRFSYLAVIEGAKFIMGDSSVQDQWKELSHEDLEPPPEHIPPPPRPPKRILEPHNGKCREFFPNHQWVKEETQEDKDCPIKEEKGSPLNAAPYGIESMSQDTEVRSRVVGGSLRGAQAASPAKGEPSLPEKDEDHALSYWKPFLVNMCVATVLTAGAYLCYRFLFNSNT
The experiment in a line: Inhibition of PTP1B by pNPP assay.

Assay [2] has as its target Tyrosine-protein phosphatase non-receptor type 6 (Homo sapiens, UniProt P29350). The experiment in a line: Inhibition of human recombinant SHP1.
Assay [3] can be described thus: Selectivity for PTP1B to human recombinant SHP1.
Assay [4] concerns the target Receptor-type tyrosine-protein phosphatase epsilon (Homo sapiens, UniProt P23469). Nature of the assay: Inhibition of human recombinant PTPepsilon.
In assay [5] the target is T2, Tyrosine-protein phosphatase non-receptor type 2 (Homo sapiens, UniProt P17706).
T2 sequence (P17706 whole entry): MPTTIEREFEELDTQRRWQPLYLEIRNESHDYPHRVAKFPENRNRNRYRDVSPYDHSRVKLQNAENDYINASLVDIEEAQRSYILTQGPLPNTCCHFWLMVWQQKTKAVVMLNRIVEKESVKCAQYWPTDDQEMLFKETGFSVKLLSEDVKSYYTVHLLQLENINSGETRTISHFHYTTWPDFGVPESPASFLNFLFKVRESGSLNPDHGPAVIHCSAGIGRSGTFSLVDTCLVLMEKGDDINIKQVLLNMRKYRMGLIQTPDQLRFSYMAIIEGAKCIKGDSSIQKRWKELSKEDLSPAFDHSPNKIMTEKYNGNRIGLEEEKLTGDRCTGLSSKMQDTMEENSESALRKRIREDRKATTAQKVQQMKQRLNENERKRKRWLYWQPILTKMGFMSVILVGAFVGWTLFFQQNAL
Nature of the assay: Inhibition of TCPTP by pNPP assay.

The target of assay [6] is Receptor-type tyrosine-protein phosphatase alpha (Homo sapiens, UniProt P18433). The experiment in a line: Inhibition of human recombinant PTPalpha.
The target in assay [7] is Receptor-type tyrosine-protein phosphatase F (Homo sapiens, UniProt P10586). Nature of the assay: Inhibition of human recombinant LAR.
The target in assay [8] is Insulin receptor (Homo sapiens) (UniProt P06213). Nature of the assay: Increase in human IRbeta phosphorylation expressed in CHO cells. The format is cell-based. In a few lines: (§1)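 CHO cells stably carrying human insulin receptor were grown near-confluent, then starved 2 h in serum-free Ham's F-12. Compound was given for 3 h, followed by 10 nM insulin for 10 min. Lysates were run on 8% SDS-PAGE and western blotted for phospho-IR (Tyr1162/1163), phospho-Akt (Ser473) and β-actin, with ECL detection.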

For assay [9], the system named is L6. Nature of the assay: Increase in glucose uptake in rat L6 cells after 3 hrs in absence of insulin. It is filed as functional, cell-based. The method in brief:
(§2)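 Rat L6 myoblasts grown in α-DMEM with 10% FBS at 37 °C under 5% CO2, then differentiated in α-DMEM with 2% FBS. Used as myotubes on day 5 after 2 h serum-free starvation (0.2% BSA). Compound at 250 nM–2 µM for 3 h without insulin. 2-Deoxy[1,2-3H]glucose uptake measured over 10 min in HEPES saline, pH 7.4, 0.1 mM glucose. Lysate counts normalised to protein, given as % of basal/0.2% DMSO cells.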

Assay [10] concerns L6. The experiment in a line: Increase in glucose uptake in rat L6 cells at 1 uM after 3 hrs in presence of insulin relative to basal. The format is functional. To be noted: in the assay text read “after 2.5 hrs” for “after 3 hrs”. The method in brief:
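Differentiated rat L6 myotubes (day 5) were serum-starved 2 h, exposed to 1.0 µM compound for 2.5 h, then stimulated 30 min with 1, 10 or 100 nM insulin. 2-Deoxy[1,2-3H]glucose uptake was read over 10 min (0.1 mM glucose, HEPES saline pH 7.4). Radioactivity from 0.1% Triton lysates was normalised to protein and expressed relative to basal/DMSO-treated cells.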

The test system of assay [11] is L6. The experiment in a line: Increase in glucose uptake in rat L6 cells at 1 uM after 3 hrs in absence of insulin relative to basal. The format is functional. The method in brief: as §2
Assay [12] has as its target RAC-alpha serine/threonine-protein kinase (Homo sapiens) (UniProt P31749). The experiment in a line: Increase in human Akt phosphorylation expressed in CHO cells. The format is cell-based. In a few lines:
as §1

SMILES strings stand for the structures. Active and inactive are the calls of the source. No cut-off for these calls is given here.

Receptor-type tyrosine-protein phosphatase epsilon, sequence (P23469 whole entry): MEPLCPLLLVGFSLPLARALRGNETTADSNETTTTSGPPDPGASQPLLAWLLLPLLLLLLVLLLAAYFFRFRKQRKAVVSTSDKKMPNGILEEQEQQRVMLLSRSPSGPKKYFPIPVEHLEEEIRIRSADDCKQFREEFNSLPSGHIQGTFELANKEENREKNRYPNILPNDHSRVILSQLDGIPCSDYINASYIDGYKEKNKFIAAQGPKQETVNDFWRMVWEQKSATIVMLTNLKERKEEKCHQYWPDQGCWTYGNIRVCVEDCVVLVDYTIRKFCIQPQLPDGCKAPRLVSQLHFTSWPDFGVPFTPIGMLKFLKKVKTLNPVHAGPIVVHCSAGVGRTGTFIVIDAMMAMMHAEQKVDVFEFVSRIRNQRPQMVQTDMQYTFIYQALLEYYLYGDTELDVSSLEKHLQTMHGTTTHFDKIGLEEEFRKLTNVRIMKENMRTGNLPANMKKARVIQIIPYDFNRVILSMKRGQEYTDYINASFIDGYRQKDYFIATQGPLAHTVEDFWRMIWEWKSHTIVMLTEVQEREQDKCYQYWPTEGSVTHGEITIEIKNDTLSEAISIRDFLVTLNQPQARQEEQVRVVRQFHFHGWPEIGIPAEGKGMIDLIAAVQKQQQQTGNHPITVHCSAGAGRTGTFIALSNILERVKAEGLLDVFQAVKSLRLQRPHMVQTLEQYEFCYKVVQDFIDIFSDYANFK
Tyrosine-protein phosphatase non-receptor type 6, sequence (P29350 whole entry): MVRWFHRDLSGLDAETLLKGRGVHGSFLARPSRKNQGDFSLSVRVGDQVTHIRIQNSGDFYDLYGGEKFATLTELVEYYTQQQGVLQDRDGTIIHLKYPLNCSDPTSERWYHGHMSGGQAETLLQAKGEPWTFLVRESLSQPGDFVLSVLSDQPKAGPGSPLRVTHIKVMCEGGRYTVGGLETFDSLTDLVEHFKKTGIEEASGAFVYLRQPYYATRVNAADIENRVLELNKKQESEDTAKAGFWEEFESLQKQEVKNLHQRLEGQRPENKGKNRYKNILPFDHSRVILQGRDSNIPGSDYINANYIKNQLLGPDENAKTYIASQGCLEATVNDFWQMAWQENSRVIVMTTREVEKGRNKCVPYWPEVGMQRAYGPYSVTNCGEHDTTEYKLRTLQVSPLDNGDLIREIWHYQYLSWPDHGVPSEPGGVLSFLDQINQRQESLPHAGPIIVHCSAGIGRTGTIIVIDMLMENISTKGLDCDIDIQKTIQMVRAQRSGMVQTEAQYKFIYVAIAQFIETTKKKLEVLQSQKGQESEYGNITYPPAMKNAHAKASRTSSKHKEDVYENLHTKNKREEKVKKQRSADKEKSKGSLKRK
Receptor-type tyrosine-protein phosphatase F, sequence (P10586 whole entry): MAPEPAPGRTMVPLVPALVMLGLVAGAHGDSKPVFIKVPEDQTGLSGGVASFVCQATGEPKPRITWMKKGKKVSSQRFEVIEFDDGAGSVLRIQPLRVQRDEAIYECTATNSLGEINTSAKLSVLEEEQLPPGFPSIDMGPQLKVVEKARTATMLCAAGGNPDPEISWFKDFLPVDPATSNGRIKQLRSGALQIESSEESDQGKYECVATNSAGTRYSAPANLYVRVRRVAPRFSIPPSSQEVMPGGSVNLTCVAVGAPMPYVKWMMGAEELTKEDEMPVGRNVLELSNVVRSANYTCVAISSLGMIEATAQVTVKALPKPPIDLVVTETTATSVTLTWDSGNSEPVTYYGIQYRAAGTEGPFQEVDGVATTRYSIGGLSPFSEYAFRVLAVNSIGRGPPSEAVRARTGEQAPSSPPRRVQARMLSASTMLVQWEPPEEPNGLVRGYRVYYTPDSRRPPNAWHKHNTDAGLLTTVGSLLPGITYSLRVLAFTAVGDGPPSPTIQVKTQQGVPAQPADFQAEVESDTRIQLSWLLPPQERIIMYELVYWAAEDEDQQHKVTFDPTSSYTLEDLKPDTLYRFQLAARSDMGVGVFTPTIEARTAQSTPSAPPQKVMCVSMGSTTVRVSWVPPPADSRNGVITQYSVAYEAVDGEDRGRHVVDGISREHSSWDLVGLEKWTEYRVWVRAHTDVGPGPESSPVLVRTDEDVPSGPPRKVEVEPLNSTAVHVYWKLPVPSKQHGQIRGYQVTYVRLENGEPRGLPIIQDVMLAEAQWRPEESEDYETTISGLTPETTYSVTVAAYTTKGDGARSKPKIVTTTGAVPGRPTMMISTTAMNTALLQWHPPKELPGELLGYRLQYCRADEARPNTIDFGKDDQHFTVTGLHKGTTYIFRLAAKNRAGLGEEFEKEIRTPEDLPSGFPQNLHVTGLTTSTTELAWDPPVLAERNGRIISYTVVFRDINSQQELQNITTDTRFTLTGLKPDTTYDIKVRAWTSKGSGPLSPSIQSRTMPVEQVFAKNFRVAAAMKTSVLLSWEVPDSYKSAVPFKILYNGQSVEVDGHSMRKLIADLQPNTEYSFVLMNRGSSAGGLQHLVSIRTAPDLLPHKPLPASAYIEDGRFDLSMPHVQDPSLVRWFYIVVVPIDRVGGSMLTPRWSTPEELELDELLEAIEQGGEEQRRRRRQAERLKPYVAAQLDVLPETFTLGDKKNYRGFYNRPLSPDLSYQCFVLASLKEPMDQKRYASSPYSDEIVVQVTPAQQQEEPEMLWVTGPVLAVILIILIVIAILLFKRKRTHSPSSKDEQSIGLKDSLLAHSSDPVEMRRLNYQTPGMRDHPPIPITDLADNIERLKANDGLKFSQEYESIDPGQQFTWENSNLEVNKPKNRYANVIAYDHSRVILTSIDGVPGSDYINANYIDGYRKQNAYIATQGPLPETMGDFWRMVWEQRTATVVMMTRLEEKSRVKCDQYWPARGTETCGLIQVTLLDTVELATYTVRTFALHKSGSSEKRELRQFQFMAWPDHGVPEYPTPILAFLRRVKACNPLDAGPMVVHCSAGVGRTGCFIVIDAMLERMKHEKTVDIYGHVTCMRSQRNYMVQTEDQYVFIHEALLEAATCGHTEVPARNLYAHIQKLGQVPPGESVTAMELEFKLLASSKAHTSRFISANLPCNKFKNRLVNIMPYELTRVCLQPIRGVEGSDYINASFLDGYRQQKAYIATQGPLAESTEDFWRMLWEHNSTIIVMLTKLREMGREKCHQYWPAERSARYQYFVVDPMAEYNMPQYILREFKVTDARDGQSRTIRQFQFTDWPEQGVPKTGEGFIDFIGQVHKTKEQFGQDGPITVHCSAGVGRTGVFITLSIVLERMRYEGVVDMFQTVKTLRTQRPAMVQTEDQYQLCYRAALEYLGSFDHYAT
Receptor-type tyrosine-protein phosphatase alpha, sequence (P18433 whole entry): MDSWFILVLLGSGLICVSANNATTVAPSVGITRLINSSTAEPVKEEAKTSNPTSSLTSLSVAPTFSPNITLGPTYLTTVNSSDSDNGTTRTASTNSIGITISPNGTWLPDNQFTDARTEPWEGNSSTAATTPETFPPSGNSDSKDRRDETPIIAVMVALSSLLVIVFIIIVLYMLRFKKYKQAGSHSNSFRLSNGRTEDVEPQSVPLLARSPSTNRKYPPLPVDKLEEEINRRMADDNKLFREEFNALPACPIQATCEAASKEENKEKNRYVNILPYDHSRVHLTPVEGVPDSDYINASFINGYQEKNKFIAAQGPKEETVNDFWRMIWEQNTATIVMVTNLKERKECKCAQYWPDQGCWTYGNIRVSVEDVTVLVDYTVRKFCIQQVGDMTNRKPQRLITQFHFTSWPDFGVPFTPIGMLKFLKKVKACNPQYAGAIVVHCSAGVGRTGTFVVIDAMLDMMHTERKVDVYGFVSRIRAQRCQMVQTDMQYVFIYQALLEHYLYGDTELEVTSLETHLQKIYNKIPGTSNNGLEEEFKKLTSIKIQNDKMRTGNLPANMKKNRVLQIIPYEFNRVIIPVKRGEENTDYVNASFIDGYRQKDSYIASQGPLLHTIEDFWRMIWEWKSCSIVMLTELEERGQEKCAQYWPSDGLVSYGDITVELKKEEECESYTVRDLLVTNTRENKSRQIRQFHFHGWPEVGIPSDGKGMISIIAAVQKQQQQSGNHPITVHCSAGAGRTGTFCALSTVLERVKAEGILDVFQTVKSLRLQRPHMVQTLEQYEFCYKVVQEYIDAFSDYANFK
RAC-alpha serine/threonine-protein kinase (Homo sapiens), sequence (P31749 whole entry): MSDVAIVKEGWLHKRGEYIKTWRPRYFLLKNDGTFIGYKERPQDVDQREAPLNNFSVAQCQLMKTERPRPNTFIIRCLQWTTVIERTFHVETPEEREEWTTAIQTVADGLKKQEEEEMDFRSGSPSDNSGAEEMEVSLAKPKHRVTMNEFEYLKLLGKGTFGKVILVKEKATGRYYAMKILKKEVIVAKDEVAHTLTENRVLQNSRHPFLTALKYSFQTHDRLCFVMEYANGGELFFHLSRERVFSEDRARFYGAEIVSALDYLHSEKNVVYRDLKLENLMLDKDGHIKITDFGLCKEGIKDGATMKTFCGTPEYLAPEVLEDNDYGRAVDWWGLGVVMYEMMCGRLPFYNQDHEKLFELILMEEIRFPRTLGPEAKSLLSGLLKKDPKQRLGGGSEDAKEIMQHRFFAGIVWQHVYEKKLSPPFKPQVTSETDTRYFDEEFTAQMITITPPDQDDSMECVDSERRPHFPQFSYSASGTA

With `CC1(C)CC[C@]2(C(=O)N[C@@H](Cc3ccccc3)C(=O)O)CC[C@]3(C)C(=CC[C@@H]4[C@@]5(C)CC[C@H](O)C(C)(C)[C@@H]5CC[C@]43C)[C@@H]2C1`, the IC50 in [1] worked out at 3310 nM; in assay [2], 12600 nM.
Turning to `CC1(C)CC[C@]2(C(=O)O)CC[C@]3(C)C(=CC[C@@H]4[C@@]5(C)CC[C@H](OC(=O)CC(C)(C)C(=O)O)C(C)(C)[C@@H]5CC[C@]43C)[C@@H]2C1`, in [3], the Ratio is 2. Also, the IC50 in [1] was 2330 nM; in [2], 12400 nM; in [4], more than 40000 nM; in [5], 1380 nM; in assay [6] it was more than 40000 nM; in assay [7], more than 40000 nM.
Take `CC1(C)CC[C@]2(CCC(=O)O)CC[C@]3(C)C(=CC[C@@H]4[C@@]5(C)CC[C@H](O)C(C)(C)[C@@H]5CC[C@]43C)[C@@H]2C1`: in assay [3], the Ratio is 2. For the same compound, the half-maximal inhibitory concentration (IC50) in assay [1] is 2100 nM; in assay [2] it was 27400 nM; in assay [4] it was more than 40000 nM; in assay [5] it was 2770 nM; in assay [6] it was more than 40000 nM; in assay [7], more than 40000 nM.
Consider `CC1(C)CC[C@]2(C(=O)O)CC[C@]3(C)C(=CC[C@@H]4[C@@]5(C)CC[C@H](OCc6ccc(C(=O)O)cc6)C(C)(C)[C@@H]5CC[C@]43C)[C@@H]2C1`, for which the Ratio in assay [3] worked out at 2. The IC50 in assay [1] was 540 nM; in [2], 4050 nM; in [4], more than 40000 nM; in [5], 470 nM; in [6] it was more than 40000 nM; in [7], more than 40000 nM.
In the case of `CC1(C)CC[C@]2(CCCCC(=O)N[C@@H](Cc3ccccc3)C(=O)O)CC[C@]3(C)C(=CC[C@@H]4[C@@]5(C)CC[C@H](O)C(C)(C)[C@@H]5CC[C@]43C)[C@@H]2C1`, in assay [3], the Ratio is 2. The 50% inhibitory concentration (IC50) in assay [1] is 570 nM; in assay [2], 4080 nM; in assay [4], more than 40000 nM; in assay [5], 630 nM; in [6], more than 40000 nM; in [7], more than 40000 nM.
Regarding `CC1(C)CC[C@]2(CCCCC(=O)NC(Cc3ccc4c(c3)OCO4)C(=O)O)CC[C@]3(C)C(=CC[C@@H]4[C@@]5(C)CC[C@H](O)C(C)(C)[C@@H]5CC[C@]43C)[C@@H]2C1` (some centres undefined), the Ratio in assay [3] stood at 2. Moreover, the IC50 in assay [1] is 440 nM; in assay [2], 710 nM; in assay [4], more than 40000 nM; in [5], 600 nM; in assay [6], more than 40000 nM; in assay [7] it was more than 40000 nM.
For `C[C@H]1[C@H](C)CC[C@]2(C(=O)O)CC[C@]3(C)C(=CC[C@@H]4[C@@]5(C)CC[C@H](O)C(C)(C)[C@@H]5CC[C@]43C)[C@H]12` [URSOLIC ACID], the half-maximal inhibitory concentration (IC50) in assay [2] was 25800 nM; in assay [4] it was more than 40000 nM; in assay [5], 3330 nM; in assay [6] it was more than 40000 nM; in [7], more than 40000 nM.
Consider `CC1(C)CC[C@]2(CCCCC(=O)N[C@@H](Cc3ccccc3)C(=O)O)CC[C@]3(C)C(=CC[C@@H]4[C@@]5(C)CC[C@H](OCc6ccc(C(=O)O)cc6)C(C)(C)[C@@H]5CC[C@]43C)[C@@H]2C1`, for which the Ratio in assay [3] was 2. Moreover, the Activity result was “Dose-dependent effect” in [8], “Dose-dependent effect” in assay [9], 20% in [10] and 40% in [11]. In addition, the 50% inhibitory concentration (IC50) in [1] was 150 nM; in assay [2], 890 nM; in [4], more than 40000 nM; in [5], 160 nM; in assay [6], more than 40000 nM; in assay [7] it was more than 40000 nM. Besides, the outcome in assay [12] was Active.
As to `CC1(C)CC[C@]2(CCCCC(=O)N[C@H](Cc3ccccc3)C(=O)O)CC[C@]3(C)C(=CC[C@@H]4[C@@]5(C)CC[C@H](O)C(C)(C)[C@@H]5CC[C@]43C)[C@@H]2C1`, the IC50 in assay [1] was 740 nM; in assay [5], 680 nM.
Turning to `CC1(C)CC[C@]2(CCCCC(=O)NC(Cc3cccc(Cl)c3)C(=O)O)CC[C@]3(C)C(=CC[C@@H]4[C@@]5(C)CC[C@H](O)C(C)(C)[C@@H]5CC[C@]43C)[C@@H]2C1` (some centres undefined), the figures for the IC50 in assay [1] and in [5] were 510 nM and 520 nM, respectively.
On to `CC1(C)CC[C@]2(CCCCC(=O)O)CC[C@]3(C)C(=CC[C@@H]4[C@@]5(C)CC[C@H](O)C(C)(C)[C@@H]5CC[C@]43C)[C@@H]2C1`, for which the Ratio in assay [3] turned out to be 2. In addition, the half-inhibitory concentration (IC50) in assay [1] is 1330 nM; in assay [2], 5200 nM; in [4], more than 40000 nM; in [5], 1110 nM; in assay [6], more than 40000 nM; in [7] it was more than 40000 nM.
Take `C[C@H]1[C@H](C)CC[C@]2(C(=O)O)CC[C@]3(C)C(=CC[C@@H]4[C@@]5(C)C[C@@H](O)[C@H](O)C(C)(C)[C@@H]5CC[C@]43C)[C@H]12` [COROSOLIC ACID]: in assay [3], the Ratio is 2. Moreover, the IC50 in [1] is 5490 nM; in assay [2], 24600 nM; in [4], more than 40000 nM; in assay [5], 11300 nM; in [6], more than 40000 nM; in [7], more than 40000 nM.
For the compound `COc1ccc(CC(NC(=O)CCCC[C@]23CCC(C)(C)C[C@H]2C2=CC[C@@H]4[C@@]5(C)CC[C@H](O)C(C)(C)[C@@H]5CC[C@@]4(C)[C@]2(C)CC3)C(=O)O)cc1` (some centres undefined), the figures for the IC50 in [1] and in [5] were 600 nM and 550 nM, respectively.
The like results for `COc1ccc(CC(NC(=O)CCCC[C@]23CCC(C)(C)C[C@H]2C2=CC[C@@H]4[C@@]5(C)CC[C@H](O)C(C)(C)[C@@H]5CC[C@@]4(C)[C@]2(C)CC3)C(=O)O)cc1OC` (some centres undefined) were, in that order, 820 nM and 700 nM.
On to `CC1(C)CC[C@]2(C(=O)O)CC[C@]3(C)C(=CC[C@@H]4[C@@]5(C)CC[C@H](O)C(C)(C)[C@@H]5CC[C@]43C)[C@@H]2C1` [OLEANOLIC_ACID], for which the IC50 in [4], in assay [6] and in assay [7] was more than 40000 nM each time.
Turning to `C[C@H]1[C@H](C)CC[C@]2(C)CC[C@]3(C)C(=CC[C@@H]4[C@@]5(C)CC[C@@H](O)[C@](C)(C(=O)O)[C@@H]5CC[C@]43C)[C@H]12` [BOSWELLIC ACID], the half-maximal inhibitory concentration (IC50) in assay [1] and in assay [5] was more than 20000 nM each time.
With `CSCC[C@H](NC(=O)CCCC[C@]12CCC(C)(C)C[C@H]1C1=CC[C@@H]3[C@@]4(C)CC[C@H](O)C(C)(C)[C@@H]4CC[C@@]3(C)[C@]1(C)CC2)C(=O)O`, the figures for the IC50 in [1] and in assay [5] were 550 nM and 750 nM, respectively.
The like results for `CC1(C)CC[C@]2(C(=O)O)CC[C@]3(C)C(=CC[C@@H]4[C@@]5(C)CC[C@H](OCc6ccccc6C(=O)O)C(C)(C)[C@@H]5CC[C@]43C)[C@@H]2C1` were, in that order, 2720 nM and 2220 nM.
The like results for `C[C@H]1[C@H](C)CC[C@]2(C(=O)O)CC[C@]3(C)C(=CC[C@@H]4[C@@]5(C)C[C@@H](O)[C@H](O)[C@@](C)(CO)[C@@H]5CC[C@]43C)[C@H]12` [ASIATIC ACID] were, in that order, more than 20000 nM and more than 20000 nM.
For the compound `CC1(C)CC[C@]2(CCCCCCCCC(=O)O)CC[C@]3(C)C(=CC[C@@H]4[C@@]5(C)CC[C@H](O)C(C)(C)[C@@H]5CC[C@]43C)[C@@H]2C1`, the IC50 in assay [1] stood at 780 nM; in assay [5], 790 nM.
